Source: PubChem (several laboratories)
The list is not random: actives were taken first. Their share in the collection is about 2.8%.
SDO1 yeast rescue = compounds rescuing growth of sdo1-depleted yeast, bone marrow failure model; S. cerevisiae sdo1-depleted JHY4D growth rescue, OD600 30 h; hits give high values; pdr5 snq2 efflux-pump mutant strain; 140,000 tested, 0.21% active; z-score at 10 µM;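 active = z-score above 3 at both the 24 hr and the 30 hr optical density reads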;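 note: z-score against mean and SD of all compound wells on the same plate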
bCat KO growth = beta-catenin-lacking colon tumor cell growth suppression | HCT116 beta-catenin knockout viability, CellTiter-Glo, 60 h; hits give low values | viability, % at 10 µM | 140,000 tested, 1.5% active;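 active = viability at or under a set limit, the compound median less 4 SD, cut at about 6% in these data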;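 note: 0% = Hyamine 1622 control at 20 µM and 100% = untreated cell control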
BB579 growth dn = chemicals that inhibit yeast BB579 growth in restrictive medium (lifespan-shortening candidates); AID 804; inhibition, % at 10 µM; 140,000 tested, 0.51% active; S. cerevisiae BB579 growth, OD615, 48 h;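 active = inhibition above a set limit, 3 SD over the mean compound inhibition, cut at about 44% in these data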
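System: DeaD yeast strain BB579; buffer or medium: CSMM-D dextrose restrictive medium; technique: OD at 615 nm; schedule: 4 h cell preincubation, 48 h compound exposure, 30 °C humidified; doses: single 10 µM dose; controls: amphotericin B 10 µg/mL, positive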
HCT116 PTEN-null = growth suppressors of cells with PTEN tumor suppressor deletion. 140,000 tested, 1.2% active. AID 827. HCT116 PTEN-null viability, CellTiter-Glo, 60 h; hits give low values. viability, % at 10 µM;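 active = viability at or below a set limit, 4 SD under the median of all tested compounds, cut at about 3.7% in these data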;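 note: PTEN knockout HCT116 line with beta catenin targeted HCT116 as companion control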
Yeast life ext = yeast lifespan extension; 130,000 tested, 0.68% active; AID 775; inhibition of the nicotinamide effect, % at 10 µM; S. cerevisiae growth with nicotinamide, OD615; deaD strain in restrictive glucose medium;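 active = inhibition above a set limit, placed 3 SD over the median of all compounds, cut at about 26% in these data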;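 note: 0% = nicotinamide-treated wells and 100% = cells grown without nicotinamide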
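System: DeaD-strain S. cerevisiae / Buffer or medium: CSMM-D, restrictive glucose (dextrose) synthetic minimal medium / Probe or stimulus: nicotinamide, 1.5 mM, co-present with compound / Compound: one concentration, 10 µM, DMSO 0.25% / Incubation: 48 h compound exposure at 30 °C, humidified / Technique: optical density (absorbance) at 615 nm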
Numbers without * were called inactive; . = no result shown.

SMILES	SDO1 yeast rescue	bCat KO growth	BB579 growth dn	HCT116 PTEN-null	Yeast life ext
N#CC(C#N)=c1ccc2c(c1)NC1(CCCCC1)N=2	2.9	1.4*	22	1.3*	4
C=CCN(CC=C)S(=O)(=O)c1ccc2nc(NC(=O)C(C)C)sc2c1	-1.5	105	-41	101	76*
O=C(CCCSc1nc2ccccc2[nH]1)N1CCN(c2ccc([N+](=O)[O-])cc2)CC1	-0.76	53	-57	39	-13
CCOC(=O)C1=Nc2ccccc2C1=[N+]=[N-]	-2.8	61	100*	56	-20
CC(C)c1noc2ncc(C(=O)c3cc(Cl)cc(Cl)c3O)cc12	-2.2	92	-22	92	64*
Clc1ccc(Cn2nc(-c3ccccc3)nc2-c2ccccc2)cc1	-0.93	73	-50	76	4
Cc1nc2cc(N3CCCCC3)c(NC(=O)c3ccncc3)cc2c(=O)n1Cc1ccc(Cl)cc1	0.01	1.2*	-7	1.1*	-27
Cc1cc(OCCOCCNC(C)C)cc(C)c1Cl	-1.2	5.6*	-26	17	-3
CCCOc1ccc(C(=O)C(CN2CCOCC2)c2ccccc2)cc1 (stereo not drawn)	-2.3	2.6*	-71	2.1*	.
COC(=O)CCCCC(=O)C1C(=O)CC(C)(C)C(C(=O)OC)C1=O (stereo not drawn)	0.13	107	-67	109	36
COC(=O)c1c(O)c2ccccc2[nH]c1=O	0.3	94	-24	96	41*
Cc1ccccc1NC(=O)/C=C/c1ccc([N+](=O)[O-])s1	-1.5	2.0*	-36	1.4*	-1
Cc1ccc(OCC(=O)N/N=C\c2c(C)[nH]n(-c3ccccc3)c2=O)c([N+](=O)[O-])c1	0.81	25	-6	17	6
Fc1ccc(N/N=C2/CC(c3ccccc3)Oc3ccccc32)c(F)c1 (stereo not drawn)	0.37	84	86*	83	-7
Cc1cc(C)c(C)c(S(=O)(=O)N2CCN(CC(=O)Nc3ccc([N+](=O)[O-])cc3)CC2)c1C	-0.31	86	-60	84	6
CSc1nnnn1-c1ccc(C)c(Cl)c1	-0.12	83	-4	87	-9
Cc1ccc(NN2C(=O)C=C(c3ccc(Cl)cc3)C2=O)cc1	-0.59	42	47*	10	-6
Cc1cc(Nc2ccccc2)nn1C(=O)c1ccc(Br)cc1	-2.8	99	-46	102	-6
O=C(NCCc1ccccc1)C1CCCN(S(=O)(=O)c2cccc3nonc23)C1 (stereo not drawn)	0.38	93	-58	107	-2
Cc1ccnc(NC2OC(=O)c3ccccc32)c1 (stereo not drawn)	1.2	99	-35	95	3
O=C1c2ccccc2C(=O)N1Cc1ccco1	0.11	101	44*	94	-11
CC1=CC(C)(C)n2c(O)c(C3=NC(=S)NC3=O)c3cc(OC(=O)c4cccc5ccccc45)cc1c32	-0.14	1.8*	-22	0.9*	-7
O=C1CC(c2ccccc2)CC(O)=C1C=NCCN1CCN(C(=O)Nc2ccccc2)CC1 (stereo not drawn)	-0.23	94	-52	98	92*
CCN(CC)S(=O)(=O)c1ccc(NC(=O)Nc2cccc(C(F)(F)F)c2)cc1	0.38	1.4*	-13	1.8*	-10
Cc1ccc(S(=O)(=O)Oc2ccc(C3C4=C(CCCC4=O)N(CCC(=O)O)C4=C3C(=O)CCC4)cc2Cl)cc1	1.7	88	-35	99	0
SMILES	SDO1 yeast rescue	bCat KO growth	BB579 growth dn	HCT116 PTEN-null	Yeast life ext
S=c1[nH]nc(C2CCCCC2)n1/N=C/C(Cl)=C\c1ccccc1	-1.5	12	-28	9	7
O=C(c1cccc(S(=O)(=O)N2CCCCC2)c1)N1CCN(S(=O)(=O)c2ccc(F)cc2)CC1	0.29	94	2	84	-12
Cc1ccc2nc(/C(C#N)=C/c3cn[nH]c3-c3ccc(F)cc3)[nH]c2c1	-0.56	1.5*	-32	1.2*	-11
O=[N+]([O-])c1ccc(Sc2nccn2Cc2ccccc2)c([N+](=O)[O-])c1	-0.5	4.8*	4	5	5
COc1ccccc1-c1nnc(Sc2nc([N+](=O)[O-])nn2C)o1	-0.37	2.1*	-20	2.4*	-7
CCOC(=O)c1c(-c2ccc(-c3ccccc3)cc2)csc1NC(=O)CCN1CCOCC1	-1.5	22	95*	21	-8
Cc1cc(C)nc(SCc2cc(=O)c(OC(=O)c3cc([N+](=O)[O-])ccc3Cl)co2)n1	1.4	81	-39	90	19
Cc1cc(NS(=O)(=O)c2ccccc2)c(C)c(Cl)c1O	-0.53	2.3*	-27	2.2*	-1
O=C(O)c1cc2cc(Cl)cc(Cl)c2oc1=O	0.4	112	-33	104	-26
Cn1ncc(Cl)c(Oc2ccc(Cl)cc2)c1=O	0.81	62	-20	77	0
c1ccc(CCn2c3ccccc3c3nnc(SCc4ccc5nonc5c4)nc32)cc1	0.41	65	-72	60	-7
CCOC(=O)c1c(N)sc(C(O)(C(F)(F)F)C(F)(F)F)c1-c1ccc(F)cc1	-1.3	63	48*	62	-12
CC1(C)Cc2c(C#N)c(N3CCN(C(=O)c4ccco4)CC3)nc(Cc3ccccc3)c2CO1	0.29	1.5*	-43	1.0*	-13
O=C(Nc1ccccc1Cl)NC1(C(=O)N2CCCC2)CCCCC1	-0.56	0.7*	-10	0.8*	.
Cn1c(=NC(=O)CCl)sc2ccccc21	0.03	5.1*	14	5	3
CC(CCc1ccccc1)NC(=O)C(=O)Nc1ccccc1 (stereo not drawn)	-1.3	86	-30	85	-2
O=C(/C=C/c1ccccc1[N+](=O)[O-])NCc1cccnc1	0.8	89	-32	90	10
CNc1ccccc(-c2ccc3ccccc3n2)c1=O	-0.13	60	-14	70	32*
C=CCOc1ccccc1/C=N/NC(=O)c1ccc(Cl)cc1Cl	-0.04	85	-49	92	-4
O=[N+]([O-])c1ccc2nc(/C=C/c3ccc(Cl)cc3)[nH]c2c1	-2.7	2.1*	-23	2.8*	-13
CC(=O)NC(Cc1ccc(C)cc1)C(=O)NC1CCN(c2ncccc2[N+](=O)[O-])CC1 (stereo not drawn)	0.51	94	-27	88	4
CC(C)(O)C#Cc1ccc(C(=O)NCc2ccccc2F)cc1	-0.21	86	-11	100	1
